Measurements taken from ChEMBL document CHEMBL1123985, “Oral absorption of cephalosporin antibiotics. 1. Synthesis, biological properties, and oral bioavailability of 7-(arylacetamido)-3-chloro cephalosporins in animals” (J Med Chem, 1988).
Values after ≈ are worked out from the molar mass of the structure shown.

Columns and labels:
[1] = Area under plasma concentration vs time curve observed in Rhesus monkeys after, iv administration of single 30 mg/kg dose; type: ADME, organism-based, Macaca mulatta; set-up: dose 30 mg/kg, route intravenous; settings: rhesus monkey
Summary of the method: (§1)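 Rhesus monkeys, adult males, six animals per compound, each given drug orally and iv; fasted overnight. Single 30 mg/kg solution doses, by nasogastric tube (in water) or saphenous vein (in isotonic lactated Ringer). Plasma sampled at intervals, frozen at -70 °C, antibacterial activity by microbiological assay. AUC in μg min/mL; oral bioavailability from oral vs iv AUC.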

[2] = Area under plasma concentration vs time curve observed in Rhesus monkeys after oral administration of single 30 mg/kg dose; type: ADME, organism-based, Macaca mulatta; set-up: dose 30 mg/kg, route oral; settings: rhesus monkey; summary of the method: as §1
[3] = test system: Canis familiaris; experiment: Area under plasma concentration vs time curve observed in female mongrel dogs after, iv administration of single 15 mg/kg dose; type: ADME, organism-based, Canis lupus familiaris; set-up: dose 15 mg/kg, route intravenous; settings: dog, in vivo
Summary of the method: (§2)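 Six female mongrel dogs (14-23 kg) fasted overnight, bladder catheterized; single 15 mg/kg solution doses by stomach tube (in water, total 500 mL) or cephalic vein (saline or pH 6.0 NaCl/phosphate/acetate buffer). Plasma sampled at intervals; activity by disk-plate agar diffusion against E. coli MB 3804, standards in dog serum or buffer. AUC μg min/mL, mean ± SEM; BA from iv vs po AUC and urinary recovery.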

[4] = test system: Canis familiaris; experiment: Area under plasma concentration vs time curve observed in female mongrel dogs after, oral administration of single 15 mg/kg dose; type: ADME, organism-based, Canis lupus familiaris; set-up: dose 15 mg/kg, route oral; settings: dog, in vivo; summary of the method: as §2
[5] = Area under plasma concentration vs time curve observed in rats for 0-3 h; type: ADME; set-up: time < 3 hr; settings: rat
Summary of the method: (§3)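 Rats, jugular vein cannulated (two per group), test compound iv 20 mg/kg; probenecid 100 mg/kg iv 5 min before in treated groups. Heparinized plasma sampled at 5, 20, 40 min and 1, 2, 3 h, assayed microbiologically (B. subtilis agar well). AUC 0-3 h in μg min/mL; half-life in min.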

[6] = Oral bioavailability in mouse; type: ADME, organism-based; settings: in vivo
Summary of the method: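 Male Cox mice given water and liquid diet overnight; 20 mg/kg in saline (2 mg/mL) sc or orally; urine from collection cages plus bladder contents over 2 h; activity by agar well assay with Bacillus subtilis ATCC 6633. Bioavailability from percent dose excreted in urine after oral vs parenteral dosing.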

[7] = Bioavailability in rat; type: ADME, organism-based; settings: in vivo
Summary of the method: (§4)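 Male Wistar rats (200-300 g), jugular-cannulated, upper GI emptied by light cycle; 20 mg/kg in saline (6 mg/mL) sc or orally. Urine collected in wire-bottom cages, assayed by B. subtilis agar well method. Mean ± SD recovery with N and range; bioavailability = oral over mean sc recovery.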

[8] = Mean plasma levels in rats 1 hr after iv administration of 100 mg/kg of probenecid 5 min prior to test compound; type: ADME, organism-based; set-up: dose 100 mg/kg, route intravenous; settings: rat, read-out: Plasma levels; summary of the method: as §3
[9] = Mean plasma levels in rats 2 hr after iv administration of 100 mg/kg of probenecid 5 min prior to test compound; type: ADME, organism-based; set-up: dose 100 mg/kg, route intravenous; settings: rat, read-out: Plasma levels; summary of the method: as §3
[10] = Mean plasma levels in rats 3h after intravenous administration of 20 mg/kg of compound; type: ADME, organism-based; set-up: dose 20 mg/kg, route intravenous; settings: rat, read-out: Plasma levels; summary of the method: as §3
[11] = Mean plasma levels in rats 40 min after iv administration of 100 mg/kg of probenecid 5 min prior to test compound; type: ADME, organism-based; set-up: dose 100 mg/kg, route intravenous; settings: rat, read-out: Plasma levels; summary of the method: as §3
[12] = Mean plasma levels in rats at a time 5 min after iv administration of 100 mg/kg of probenecid 5 min prior to test compound; type: ADME, organism-based; set-up: dose 100 mg/kg, route intravenous; settings: rat, read-out: Plasma levels; summary of the method: as §3
[13] = Mean plasma levels in rats 20 min after iv administration of 100 mg/kg of probenecid 5 min prior to test compound; type: ADME, organism-based; set-up: dose 100 mg/kg, route intravenous; settings: rat, read-out: Plasma levels; summary of the method: as §3
[14] = Oral bioavailability in Rhesus monkey; type: ADME, organism-based, Macaca mulatta; settings: in vivo; summary of the method: as §1
[15] = Percent of urinary recovery in rats after, oral administration of single 20 mg/kg dose in solution (N,range); type: ADME, organism-based; set-up: dose 20 mg/kg, route oral; settings: rat, urine, read-out: Recovery; summary of the method: as §4
[16] = Percent of urinary recovery in rats after, sc administration of single 20 mg/kg dose in solution (N,range); type: ADME, organism-based; set-up: dose 20 mg/kg, route subcutaneous; settings: rat, urine, read-out: Recovery; summary of the method: as §4
[17] = Dose in urine (24-h urine excretion) in female mongrel dogs after oral administration of single 15 mg/kg dose; type: ADME, organism-based, Canis lupus familiaris; set-up: dose 15 mg/kg, route oral; settings: dog
Summary of the method: (§5)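 Female mongrel dogs (n=6), bladder catheter; urine collected at intervals after single 15 mg/kg iv or oral solution dose, frozen; antibiotic activity by disk-plate agar diffusion against E. coli MB 3804 with standards in pH 6.0 buffer; percent of dose recovered in urine.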

[18] = Half-life of the compound; type: ADME; summary of the method: as §3
[19] = test system: Klebsiella aerogenes; experiment: Minimum inhibitory concentration against EB17 strain of Enterobacter aerogenes; type: functional
[20] = test system: Salmonella; experiment: Minimum inhibitory concentration against X514 strain of Salmonella; type: functional
[21] = Minimum inhibitory concentration against N9 strain of Shigella sonnei; type: functional
[22] = test system: Staphylococcus epidermidis; experiment: Minimum inhibitory concentration against 222 strain of Staphylococcus epidermidis; type: functional
[23] = test system: Staphylococcus epidermidis; experiment: Minimum inhibitory concentration against Epil strain of Staphylococcus epidermidis; type: functional
[24] = test system: Staphylococcus aureus; experiment: Minimum inhibitory concentration against X1.1 strain of Staphylococcus aureus; type: functional
[25] = test system: Streptococcus pyogenes; experiment: Minimum inhibitory concentration against Streptococcus pyogenes C203; type: functional
[26] = Minimum inhibitory concentration against sens CL strain of Haemophilus influenzae; type: functional
[27] = Minimum inhibitory concentration against res 76 strain of Haemophilus influenzae; type: functional
[28] = Dose in urine (24-h urine excretion) in female mongrel dogs after iv administration of single 15 mg/kg dose; type: ADME, organism-based, Canis lupus familiaris; set-up: dose 15 mg/kg, route intravenous; settings: dog; summary of the method: as §5
[29] = test system: Staphylococcus aureus; experiment: Minimum inhibitory concentration against 3055 strain of Staphylococcus aureus
[30] = test system: Streptococcus pyogenes; experiment: Minimum inhibitory concentration against C203 strain of Streptococcus pyogenes
[31] = test system: Streptococcus pneumoniae; experiment: Minimum inhibitory concentration against park strain of Streptococcus pneumoniae
[32] = test system: Streptococcus pneumoniae; experiment: Minimum inhibitory concentration against Park strain of Streptococcus pneumoniae
[33] = Oral bioavailability in dog (female mongrel); type: ADME, organism-based, Canis lupus familiaris; settings: in vivo; summary of the method: as §2
[34] = test system: Escherichia coli; experiment: Minimum inhibitory concentration against EC14 strain Escherichia coli; type: functional
[35] = test system: Klebsiella pneumoniae; experiment: Minimum inhibitory concentration against X68 strain of Klebsiella pneumoniae; type: functional
[36] = test system: Staphylococcus aureus; experiment: Minimum inhibitory concentration against S13E strain of Staphylococcus aureus; type: functional
[37] = test system: Staphylococcus aureus; experiment: Minimum inhibitory concentration against V41 strain of Staphylococcus aureus; type: functional

Row | Compound | AUC [1] | AUC [2] | AUC [3] | AUC [4] | bioavailability [6] | bioavailability [14] | dose excreted [17] | MIC [19] | MIC [20] | MIC [21] | MIC [22] | MIC [23] | MIC [24] | MIC [25] | MIC [26] | MIC [27] | dose excreted [28] | MIC [29] | MIC [30] | MIC [31] | other results
1 | Nc1nc(CC(=O)N[C@@H]2C(=O)N3C(C(=O)O)=C(Cl)CS[C@H]23)cs1 | 50300 ng·h/mL | 2170 ng·h/mL | 33200 ng·h/mL | 9330 ng·h/mL | 64% | 4.2% | 10% | 8 µg/mL (≈ 21.3 µM) | 0.25 µg/mL (≈ 0.667 µM) | 4 µg/mL (≈ 10.7 µM) | 2 µg/mL (≈ 5.34 µM) | 8 µg/mL (≈ 21.3 µM) | 2 µg/mL (≈ 5.34 µM) | 0.125 µg/mL (≈ 0.333 µM) | 1 µg/mL (≈ 2.67 µM) | 1 µg/mL (≈ 2.67 µM) | 36% | 1 µg/mL (≈ 2.67 µM) | 0.25 µg/mL (≈ 0.667 µM) | 0.5 µg/mL (≈ 1.33 µM) | AUC at 3 h [5]: 35400 ng·h/mL; bioavailability [7]: 19.2%; concentration at 1 h [8]: 9800 ng/mL; concentration at 2 h [9]: 1800 ng/mL; concentration at 3 h [10]: < 1300 ng/mL; concentration at 40 min [11]: 15600 ng/mL; concentration at 5 min [12]: 57500 ng/mL; concentration at 20 min [13]: 32000 ng/mL; dose excreted [15]: 16.2%; dose excreted [16]: 84.3%; half-life [18]: 23.5 min; MIC [32]: 0.25 µg/mL (≈ 0.667 µM)
2 | O=C(Cc1cccs1)N[C@@H]1C(=O)N2C(C(=O)O)=C(Cl)CS[C@H]12 | 43200 ng·h/mL | 5670 ng·h/mL | 75300 ng·h/mL | 15500 ng·h/mL | 44% | 13.1% | 17% | 64 µg/mL (≈ 178 µM) | 2 µg/mL (≈ 5.57 µM) | 32 µg/mL (≈ 89.2 µM) | 1 µg/mL (≈ 2.79 µM) | 2 µg/mL (≈ 5.57 µM) | 0.5 µg/mL (≈ 1.39 µM) | 0.125 µg/mL (≈ 0.348 µM) | 1 µg/mL (≈ 2.79 µM) | 1 µg/mL (≈ 2.79 µM) | 75% | 0.5 µg/mL (≈ 1.39 µM) | 0.125 µg/mL (≈ 0.348 µM) | 0.25 µg/mL (≈ 0.697 µM) | bioavailability [33]: 21%; MIC [34]: 4 µg/mL (≈ 11.1 µM); MIC [35]: 2 µg/mL (≈ 5.57 µM); MIC [36]: 16 µg/mL (≈ 44.6 µM); MIC [37]: 16 µg/mL (≈ 44.6 µM); MIC [32]: 0.125 µg/mL (≈ 0.348 µM)
